A selection follows.
PGC1a acetyl up: raises PGC1a acetylation signal in U2OS cells; hit rate 0.21% among 350,000; AID 651723; activation, % at 15.6 µM; U2OS PGC1a acetylation AlphaScreen, overnight;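 active means every replicate reaching activation of at least 50%, whatever the mean replicate activation; inconclusive means replicates that disagree or another doubt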;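 further: hits raise the AlphaScreen acetylation signal above neutral controls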
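System – flag-PGC1a/GCN5 U2OS cells · Quantity – 7000 U2OS cells per well · Signal – AlphaScreen proximity luminescence, anti-acetyl-lysine antibody · Schedule – overnight compound treatment, 37 °C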
Hep G6PC suppr: PGC-1a acetylation activators affecting G6PC expression in hepatocytes; shares compounds with PGC1a acetyl up; primary mouse hepatocytes, G6PC mRNA qPCR, forskolin; G6PC suppression (normalized activity, % of positive control; higher = more suppression), % at 26 µM; 240 tested, under 10 active; AID 743463;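 active means dose curves showing G6PC suppression whose half-maximal dose is at most twice the top valid dose; inconclusive means flat curves with moderate negative activity, or unreliable fits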;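 further: G6PC expression relative to GAPDH housekeeping gene as delta delta Ct; 0% = median of neutral control wells and 100% = median of positive control wells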
PCK1 hep suppr: PGC-1a acetylation activator altering hepatocyte PCK1 expression. PCK1 expression decrease, unspecified at 26 µM. 230 tested, under 10 active. shares compounds with PGC1a acetyl up. primary mouse hepatocytes, PCK1 mRNA qPCR, forskolin-stimulated;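 active means compounds lowering PCK1 expression whose fitted half-maximal concentration is at most twice the top tested dose; inconclusive means flat fit with moderate opposite-direction effect, or poor fit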;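 further: values are delta delta Ct of PCK1 relative to GAPDH; higher delta delta Ct means lower PCK1 expression so positive values indicate hits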
PGC1a hep suppr: PGC-1a acetylation activator altering hepatocyte PGC-1a expression | AID 743467 | max activity (PGC-1a expression decrease), % | shares compounds with PGC1a acetyl up | 240 tested, under 10 active | primary mouse hepatocytes, PGC-1a mRNA qPCR, forskolin; top dose 26 µM;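 active means compound lowering PGC-1a expression with fitted half-maximal concentration at most twice its top tested dose; inconclusive means flat curve with moderate opposite-direction effect, or poor fit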;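 further: 0% = neutral control wells median and 100% = positive control wells median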
Active calls of the source: *; [ ] = remark or other dose.

For O=C(NCc1cccs1)c1ccc(Cl)c(S(=O)(=O)N2CCCC2)c1 the results were PGC1a acetyl up inconclusive, Hep G6PC suppr 129 and PGC1a hep suppr inconclusive.
For O=[N+]([O-])c1ccc(N=Nc2c(Cl)cc(O)cc2Cl)cc1 the results were PGC1a acetyl up 53*.
For Cc1[nH]c2ccccc2c1C(=O)/C=C/c1ccccc1 the results were PGC1a acetyl up -71.
C=CCn1cccc(/C=C/C(=O)c2ccc(C(C)(C)C)cc2)c1=S was read as PGC1a acetyl up -53.
For COCCNC(=O)CCc1c(C)nc2c(c(C)nn2-c2ccc(C)c(C)c2)c1C the results were PGC1a acetyl up -78.
`O=C(NCCCN1CCOCC1)c1ccccc1N1C(=O)[C@@H]2Cc3c([nH]c4ccccc34)C(c3ccccc3)N2C1=O` (some centres not stated) gave PGC1a acetyl up 320*, Hep G6PC suppr 230, PCK1 hep suppr 83 and PGC1a hep suppr 63.
CCOC(=O)c1ccc(NC(=O)N2CCc3ccccc3C2)cc1 was read as PGC1a acetyl up inconclusive, Hep G6PC suppr 25[8 µM], PCK1 hep suppr 22 and PGC1a hep suppr 117.
Screening CCn1c(SCC(N)=O)nnc1C(C)C returned PGC1a acetyl up -44.
`Brc1ccc(N/N=C(/N=Nc2nn[nH]n2)c2ccccc2)cc1` gave PGC1a acetyl up -97.
Screening C=CCN(c1ccc(C(=O)Nc2ccc3c(c2)OCO3)cc1)S(C)(=O)=O returned PGC1a acetyl up -93.
For C[C@H](CO)N1C[C@H](C)[C@@H](CN(C)Cc2cccnc2)Oc2cc(C#CC3CCCCC3)ccc2S1(=O)=O the results were PGC1a acetyl up -49.
COCC(=O)Nc1ccc2c(c1)OC[C@@H](C)N(CCc1ccccc1)C[C@H](C)[C@H](OC)CN(C)C2=O was read as PGC1a acetyl up -46.
For O=C(Cn1c(CN2CCCCC2)nc2ccccc2c1=O)Nc1ccccc1 the results were PGC1a acetyl up -50, Hep G6PC suppr 19[8 µM], PCK1 hep suppr 63 and PGC1a hep suppr 95.
Cc1cc(C)c(NC(=O)c2ccc(S(=O)(=O)N(C)C)cc2)c(C)n1 was read as PGC1a acetyl up -50.
`C[C@H]1CN([C@@H](C)CO)S(=O)(=O)c2ccc(C#CCN(C)C)cc2O[C@@H]1CN(C)Cc1ccc2c(c1)OCO2` gave PGC1a acetyl up inconclusive, Hep G6PC suppr 304, PCK1 hep suppr 132 and PGC1a hep suppr 45.
Screening C[C@H]1CN([C@@H](C)CO)C(=O)c2cccc(NS(=O)(=O)c3ccc(F)cc3)c2O[C@H]1CN(C)Cc1ccc(C(F)(F)F)cc1 returned PGC1a acetyl up -55, Hep G6PC suppr 23, PCK1 hep suppr 37 and PGC1a hep suppr 89.
For COc1ccc(-c2noc(CCC(=O)N3CCN(c4cccc(C)c4C)CC3)n2)cc1 the results were PGC1a acetyl up -44.
`CCOC(=O)C1=C(C)N=C2SC(C(=O)OC)=CC(=O)N2C1c1cccc(OC)c1` (configuration not stated) gave PGC1a acetyl up -51.
`CCCNC(=O)Nc1ccc2c(c1)C(=O)N(C)C[C@H](OC)[C@H](C)CN(CC1CCCC1)[C@@H](C)CO2` gave PGC1a acetyl up -44.
`O=C(Nc1ccc(F)cc1)N1CCN(c2nc3ccccc3s2)CC1` gave PGC1a acetyl up inconclusive, Hep G6PC suppr -42, PCK1 hep suppr inconclusive and PGC1a hep suppr 42.
O=c1[nH]nc(-c2ccc(NCCCO)c([N+](=O)[O-])c2)c2ccccc12 was read as PGC1a acetyl up -59.
Screening CCOCCn1c(CN(Cc2ccccc2)Cc2ccccc2)nc2c1c(=O)n(C)c(=O)n2C returned PGC1a acetyl up 56*, PCK1 hep suppr 11 and PGC1a hep suppr 27.
For O=C(Nc1cnc2ccccc2c1)c1cccnc1 the results were PGC1a acetyl up 267*, PCK1 hep suppr -15 and PGC1a hep suppr -30.
Screening CC(C)(C)c1ccc(C(=O)Nc2ccc(C(=O)NCc3cccnc3)cc2)cc1 returned PGC1a acetyl up 101*.
NC(=O)Cn1cc(C(=O)c2cccs2)c2ccccc21 was read as PGC1a acetyl up inconclusive, PCK1 hep suppr -14 and PGC1a hep suppr 26.
For C=CCN=C1S/C(=C/c2ccc([N+](=O)[O-])cc2)C(=O)N1CC=C the results were PGC1a acetyl up -42.
O=C(Cn1ncc(Cl)c(Cl)c1=O)NC(=O)NC1CCCCC1 was read as PGC1a acetyl up -58.
For Cc1cc2nc(/C=C/c3cccnc3)[nH]c2cc1C the results were PGC1a acetyl up -67.
For CC(=O)c1cc(-c2ccccc2)n(CCC(=O)NC2CCCCC2)c1C the results were PGC1a acetyl up inconclusive, Hep G6PC suppr -16, PCK1 hep suppr 18 and PGC1a hep suppr 35.
For Cc1noc(C)c1S(=O)(=O)Nc1ccc2c(c1)C(=O)N([C@@H](C)CO)C[C@@H](C)[C@@H](CN(C)Cc1ccc3c(c1)OCO3)OCCCC[C@@H](C)O2 the results were PGC1a acetyl up -41, Hep G6PC suppr 444, PCK1 hep suppr 230 and PGC1a hep suppr inconclusive.
Screening CC1CC1C(=O)OCC(=O)NCc1ccc(Cl)cc1 (configuration not stated) returned PGC1a acetyl up 55*.
`O=C(c1cccc(F)c1)N1CCN(C(=O)c2cc(-c3ccc(Cl)cc3Cl)on2)CC1` gave PGC1a acetyl up -43.
For Cc1ccc(S(=O)(=O)N(CC2CO2)c2ccccc2[N+](=O)[O-])cc1 (configuration not stated) the results were PGC1a acetyl up -79.
`O=C(NCc1csc(-c2cccs2)n1)c1cccc(Cl)c1` gave PGC1a acetyl up -43, Hep G6PC suppr 22, PCK1 hep suppr 37 and PGC1a hep suppr 53.
For COc1ccc(-c2onc(C)c2-c2ccc(C(=O)OC(C)C)o2)c(O)c1 the results were PGC1a acetyl up -74.
CCCCN(c1ccccc1)c1ncnc(N)c1[N+](=O)[O-] was read as PGC1a acetyl up -52.
CN1Cc2c(N3CCOCC3)nc3sc(C(=O)c4ccc(Br)cc4)c(N)c3c2CC1(C)C was read as PGC1a acetyl up 83*, Hep G6PC suppr 235, PCK1 hep suppr 208 and PGC1a hep suppr 48.
For CCO[C@H]1OC(C(=O)N2CCCCCCC2)=C[C@@H](C2CCCCC2)[C@@H]1CCCO the results were PGC1a acetyl up 84*, Hep G6PC suppr -2, PCK1 hep suppr 62 and PGC1a hep suppr 51.
`COc1ccc2cc3c(N)nn(C(=O)c4ccccc4Cl)c3nc2c1` gave PGC1a acetyl up -42.
`COc1ccc2c3c([nH]c2c1)[C@@H](CO)N(C(=O)c1ccccc1)CC31CCN(S(=O)(=O)c2cccs2)CC1` gave PGC1a acetyl up -51.
`CCN1CCN(c2ncc(C(=O)Nc3cc(Cl)ccc3OC)c3ccccc23)CC1` gave PGC1a acetyl up -93, Hep G6PC suppr 272[8 µM], PCK1 hep suppr inconclusive and PGC1a hep suppr 110.
COc1cc(C2Nc3cccc4cccc(c34)N2)cc(OC)c1OC(C)=O was read as PGC1a acetyl up -45.
CCOC(=O)CNC(=O)OC1CCN2Cc3ccccc3N=C12 (configuration not stated) was read as PGC1a acetyl up -78.

Bioassay records: PubChem, Broad Institute
